Bioassay records from PubChem BioAssay.
Compounds with a hit are over-represented: about 4% of the library has one in this group of screens.
GPR7 antagonist = GPR7 receptor antagonists, primary screen, cell-based, fluorescence, single concentration; GPR7-expressing cells, fluorescence antagonist assay; inhibition, % at 4.4 µM; Neuropeptides B/W receptor type 1 (Homo sapiens), P48145; 1.1% of 290,000 active; in the data active = inhibition above about 16%, passing the limit was not always enough;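 also: cells stimulated with the agonist NPW; 0% = agonist with vehicle and 100% = vehicle without agonist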
Target sequence (P48145 whole entry, looked up): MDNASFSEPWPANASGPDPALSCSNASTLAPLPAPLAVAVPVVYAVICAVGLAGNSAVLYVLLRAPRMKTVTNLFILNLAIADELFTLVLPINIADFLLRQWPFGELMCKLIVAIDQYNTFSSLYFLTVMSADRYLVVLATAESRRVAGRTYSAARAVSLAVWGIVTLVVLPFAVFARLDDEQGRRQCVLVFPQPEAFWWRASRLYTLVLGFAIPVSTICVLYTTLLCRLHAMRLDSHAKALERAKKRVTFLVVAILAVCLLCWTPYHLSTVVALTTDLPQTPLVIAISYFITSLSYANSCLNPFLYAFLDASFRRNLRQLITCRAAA
TAAR1 agonist = human TAAR1 agonists, primary screen, Fluo-8 calcium fluorescence, CHO RD-HGA16 cells; Trace amine-associated receptor 1 (Homo sapiens), Q96RJ0; vehicle wells 0%, saturating PEA agonist 100%; activation, % at 3 µM; 0.99% of 360,000 active; AID 624467, 2012;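 active = activation above the mean activation of all test compounds in the run plus 3 SD, cut at about 38% in these data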
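System: CHO-derived RD-HGA16 cells with stable Gα16 and human TAAR1 / Times: 17-24 h plating, Fluo-8 75 min 37 °C, 30 min RT / Technique: calcium-sensitive Fluo-8 signal, excitation 470-495, emission 515-575 nm / Measure: % activation relative to PEA EC100 response / Benchmarks: DMSO and PEA EC100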
MPTP block = mitochondrial permeability transition pore inhibitors, primary screen, biochemical, isolated mouse mitochondria, absorbance. Ca2+ swelling absorbance, 30 min. inhibition, % at 10 µM. 1.4% of 360,000 active. AID 602449, 2012;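 active = inhibition of 50% or more, scaled per plate between neutral and stimulator controls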;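 also: 0% = DMSO wells given calcium and 100% = 1 mM EGTA wells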
DAGLB inhibitor = DAGLB lipase inhibitors, primary screen, biochemical, fluorescence, HTS; Diacylglycerol lipase-beta (Homo sapiens), Q8NCG7; 0.059% of 340,000 active; HEK293T DAGLB membrane lysate, EnzChek fluorogenic substrate; inhibition, % at 5.17 µM; AID 504411, 2011; in the data active = inhibition above about 34%;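 also: 0% = enzyme with vehicle and 100% = wells lacking enzyme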
TAAR1 antag = human TAAR1 antagonists, primary screen, Fluo-8 calcium fluorescence, CHO RD-HGA16 cells | Trace amine-associated receptor 1 (Homo sapiens), Q96RJ0 | antagonist | inhibition, % at 3 µM | 1.5% of 360,000 active | AID 624466, 2012;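 active = inhibition above a per-plate cutoff, the mean inhibition of test compounds on that plate plus 3 SD, cut at about 49% in these data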;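 also: 0% = DMSO plus EC80 beta-PEA response and 100% = DMSO alone without agonist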
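System: RD-HGA16 CHO cells with stable hTAAR1 and Gα16 | Probe or stimulus: EC80 β-phenethylamine stimulus | Dosing: 3 µM, single point | Times: Dye loading 75 min at 37 °C, then 30 min room temperature | Measured by: Fluo-8 calcium-sensitive fluorescence | Read-out basis: % inhibition of agonist calcium response | Replicates: n of 1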
Rh123 counter = fluorescence retest of MPTP screen hits in isolated mitochondria, single concentration. shares compounds with MPTP block. membrane potential, Rhodamine 123 fluorescence. inhibition, % at 10 µM. 78% of 5,000 active;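 also: 0% = DMSO vehicle and 100% = positive control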
TAAR1 nonsel count = nonselective antagonists in TAAR1 counter-screen cells, counter-screen for hTAAR1 antagonist project, cell-based, fluorescence, calcium | 77% of 2,400 active | inhibition, % at 3 µM | shares compounds with TAAR1 antag | counterscreen cell line, antagonist mode;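 also: CHO-Ga16 host cells stimulated with ATP at an EC80 level; 0% = agonist EC80 plus vehicle and 100% = vehicle without agonist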
TAAR1 ant conf = human TAAR1 antagonists, retest of hits, confirmation, cell-based, fluorescence; shares compounds with TAAR1 antag; TAAR1-expressing cells, fluorescence antagonist read-out; inhibition, % at 3 µM; 40% of 2,400 active; AID 651785, 2012; in the data active = inhibition above about 49%;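 also: CHO-Ga16 host cells challenged with agonist PEA near its EC80; 0% = agonist at EC80 plus vehicle and 100% = vehicle with no agonist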
Ga16 ag counter = calcium activation in Ga16-expressing cells, counter-screen for TAAR1 antagonist project, cell-based, fluorescence. activation, % at 3 µM. agonist counterscreen. 18% of 2,400 active. shares compounds with TAAR1 antag; in the data active = activation above about 12%;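 also: 0% = vehicle wells and 100% = saturating stimulus response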
TAAR1 ag count = TAAR1 activation by candidate antagonists – cell-based, fluorescence, counter-screen for TAAR1 antagonist project; hTAAR1 cell line, agonist mode; activation, % at 3 µM; shares compounds with TAAR1 antag; 2% of 2,400 active; in the data active = activation above about 37%;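 also: CHO cells stably expressing TAAR1 with calcium dye readout; 0% = DMSO vehicle and 100% = full agonist response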
An asterisk follows results filed as active; / = no result shown. Rule as the data show it, unless noted: active = inhibition above about 22%; inactive = the rest.

SMILES	GPR7 antagonist	TAAR1 agonist	MPTP block	DAGLB inhibitor	TAAR1 antag	Rh123 counter	TAAR1 nonsel count	TAAR1 ant conf	Ga16 ag counter	TAAR1 ag count
O=C(Oc1c(Br)cc([N+](=O)[O-])cc1Br)c1cccnc1	-6.0	6.6	71.7*	9.0	-4.3	95.6*	/	/	/	/
S=C(NC1CCCCC1)N(CCc1nc2ccccc2[nH]1)C1CCCC1	0.1	10.4	65.4*	-24.5	53.5*	79.0*	28.2*	36.6	5.9	1.5
S=C(Nc1ccc(Cl)cc1)Nc1ccc2cn[nH]c2c1	-2.8	15.3	92.7*	-4.4	39.4	88.5*	/	/	/	/
CC(C)c1ccc(NC(=O)Nc2nc(C(N)C(C)C)cs2)cc1 (centres undefined)	/	29.1	1.5	/	27.9	/	/	/	/	/
CC(C)Sc1nc2c([nH]1)c(=N)ncn2Cc1ccccc1	-3.0	-0.8	-0.7	1.5	15.3	/	/	/	/	/
COc1ccc([C@H]2C[C@H](n3cc(COC(=O)c4ccccc4)nn3)[C@@H](O)CN2Cc2cccs2)cc1	/	1.5	0.3	-3.0	16.6	/	/	/	/	/
O=C(O)c1ccc(COc2ccc(CO)cc2Cl)cc1	-14.5	-1.9	0.3	-1.2	-6.9	/	/	/	/	/
COc1ccccc1-n1ccnc1SCC(=O)NCC1CCCO1 (centres undefined)	-12.8	-0.3	-0.8	-0.1	1.9	/	/	/	/	/
Cc1cc(C)c(O)c(C(=O)CC2CC(=O)NC(=O)C2)c1	/	-0.4	/	/	9.6	/	/	/	/	/
CCN1C(=O)c2cccc3c(S(=O)(=O)N(C)C)ccc1c23	/	0.7	0.2	1.3	-12.0	/	/	/	/	/
CC(OC(=O)[C@@H](NS(=O)(=O)c1ccccc1)C(C)C)C(=O)c1c(N)n(C)c(=O)n(C)c1=O (some centres undefined)	/	0.4	-0.7	-1.1	-17.8	/	/	/	/	/
COc1ccccc1CNc1nc(NCc2cccs2)nc2ccsc12	/	34.8	77.6*	/	76.3*	92.5*	61.9*	80.3*	34.4*	48.8*
Cc1oc2c(c(C)nn2-c2ccccc2)c(=O)c1Cl	/	0.0	/	/	-21.9	/	/	/	/	/
O=C(O)c1ccccc1C(=O)OCC1CCC(=NO)CC1 (centres undefined)	/	1.2	0.1	-7.2	-5.2	/	/	/	/	/
O=C(/C=C/c1cc([N+](=O)[O-])ccc1OC(F)F)Nc1cccc(OC(F)F)c1	-4.5	4.9	99.1*	-3.5	74.8*	71.8*	34.0*	65.4*	6.7	4.2
CCC(C(=O)OCC(=O)Nc1ccc(SC(F)F)cc1)c1ccccc1 (centres undefined)	2.4	1.6	77.7*	-9.1	62.5*	87.6*	39.4*	52.6*	2.8	7.2
COC(=O)c1ccc2c(=O)n(CCCCCC(=O)N3CCN(c4ccccc4)CC3)c(=O)[nH]c2c1	-5.4	24.3	64.5*	0.6	74.2*	46.1*	58.4*	72.0*	14.2*	22.5
